Measured values from different studies.
Protocols differ between the studies behind these lines.
Cell line: HEK293
Effect on: cell growth or viability

Compound	test	conditions	IC50 [µM]
c1ccc2c(OCCCCCCN3CCCCCC3)cccc2c1	–	48 h	11.8
COc1cccc2c1C(=O)c1c(O)c3c(c(O)c1C2=O)C[C@@](O)(C(=O)CO)C[C@@H]3O[C@H]1C[C@H](N)[C@H](O)[C@H](C)O1	MTT	24 h	> 40
CC(=O)O[C@H](C)C(=O)CCCCC[C@@H]1NC(=O)[C@H]2CCCN2C(=O)[C@H](Cc2ccccc2)NC(=O)C(C)(C)NC1=O	XTT	–	0.006
CCCCCCCCc1c(C)[nH]c(C)c(C#N)c1=O	–	–	> 10
O=c1cc(CCl)c2cc(O)ccc2o1	MTT	36 h	> 20
Cc1nc2ccccc2c(O)c1-c1ccc(Cl)cc1	–	–	> 10
CC(=O)SCc1cc(=O)oc2ccc(O)cc12	MTT	36 h	> 20
C[C@@H](O)C(=O)CCCCCCC(=O)Nc1ccccc1	XTT	–	35.6
CCCc1ccc(OCCCCCN2CCCCCC2)cc1	–	48 h	33.3
Cc1[nH]c(C)c(-c2ccc(C(=O)c3ccc(Cl)cc3)cc2)c(=O)c1Br	–	–	> 10
CC(=O)Oc1ccc2oc(=O)cc(CSC(C)=O)c2c1	MTT	36 h	> 20
O=C(c1cc(-c2cccs2)[nH]n1)N1CCN(S(=O)(=O)c2ccc(Cl)s2)CC1	–	–	> 10
C[C@@H](O)C(=O)CCCCC[C@@H]1NC(=O)[C@H]2CCCN2C(=O)[C@H](Cc2ccccc2)NC(=O)C(C)(C)NC1=O	XTT	–	0.04
Cc1c(C)c2c(O)cc(O)cc2oc1=O	MTT	36 h	> 20
